Reference: ChEMBL document CHEMBL1122696, “Synthesis and antiviral/antitumor activities of certain pyrazolo[3,4-d]pyrimidine-4(5H)-selone nucleosides and related compounds” (J Med Chem, 1984)
Activity calls are given as the source filed them. The calls are words filed in the database; no cut-off is given here.

Columns and labels:
[1] = Toxic level of the compound; None; assay type: ADME
Measles morbillivirus = assay: In vitro antiviral activity against measles virus; assay type: functional; conditions: read-out: ED50 (the source's name)
Human respirovirus 3 = assay: In vitro antiviral activity against parainfluenza type (para 3) virus; assay type: functional; conditions: read-out: ED50 (the source's name)
L1210 [2] = assay: In vitro antitumor activity against L1210 leukemia cells; b = Inactive at 10e-4 M; assay type: functional, cell-based; conditions: Mus musculus
How it was run: (§1)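 L1210 and P388 cells kept in RPMI-1640 with 10% heat-inactivated fetal calf serum. Seeded in tubes at 5×10^4 cells/mL and grown 48 h at 37 °C with compound at 4-5 log doses. Growth counted by Coulter counter and expressed as % of untreated control tubes. ID50 is the dose giving 50% growth inhibition.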

P388 [3] = assay: In vitro antitumor activity against P388 leukemia cells; b = Inactive at 10e-4 M; assay type: functional, cell-based; conditions: Mus musculus; how it was run: as §1
Human alphaherpesvirus 2 = assay: In vitro antiviral activity against Herpes simplex type 2 virus; assay type: functional; conditions: read-out: ED50 (the source's name)
Vaccinia virus = assay: In vitro antiviral activity against Vaccinia virus; assay type: functional; conditions: Orthopoxvirus vaccinia; read-out: ED50 (the source's name)
[4] = Toxic level of the compound; assay type: ADME
How it was run: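 HeLa and Vero cells grown overnight to near confluency, then exposed to compound at 100 or 1000 μg/mL for 24-72 h in quadruplicate wells. Cells trypsinized, serially diluted and replated, then grown 3-5 days drug-free. Crystal violet-stained colonies counted. Survival expressed as relative plating efficiency versus untreated controls.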

L1210 [5] = assay: In vitro antitumor activity against L1210 leukemia cells; assay type: functional; conditions: Mus musculus, read-out: ID50 (the source's name)
How it was run: (§2)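 L1210 or P388 cells kept in RPMI-1640 with 10% heat-inactivated fetal calf serum, seeded at 5×10^4 cells/mL in tubes. Grown with compound at 4-5 log doses for 48 h at 37 °C. Growth read by Coulter cell count as % of untreated control tubes. ID50 = dose giving 50% growth inhibition.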

P388 [6] = assay: In vitro antitumor activity against P388 leukemia cells; assay type: functional; conditions: Mus musculus, read-out: ID50 (the source's name); how it was run: as §2

SMILES | Toxic level [1] | EC50 (Measles morbillivirus) | EC50 (Human respirovirus 3) | ID50 (L1210 [2]) | ID50 (P388 [3]) | EC50 (Human alphaherpesvirus 2) | EC50 (Vaccinia virus) | Toxic level [4] | IC50 (L1210 [5]) | IC50 (P388 [6])
OC[C@H]1OC(n2ncc3c(S)ncnc32)[C@H](O)[C@@H]1O (stereo partly drawn) | Not Active | 12 µM | > 5000 µM | Inactive at 10^-4M | Inactive at 10^-4M | 160 µM | – | – | – | –
Cc1nc(N)c2cnn(C3O[C@H](CO)[C@@H](O)[C@H]3O)c2n1 (stereo partly drawn) | Not Active | 12 µM | > 5000 µM | Inactive at 10^-4M | Inactive at 10^-4M | 35 µM | 5000 µM | – | – | –
Cc1nc2c(cnn2C2O[C@H](CO)[C@@H](O)[C@H]2O)c(=O)[nH]1 (stereo partly drawn) | – | 12 µM | > 5000 µM | Inactive at 10^-4M | Inactive at 10^-4M | 50 µM | 1600 µM | 5000 µM | – | –
Cc1nc(S)c2cnn(C3O[C@H](CO)[C@@H](O)[C@H]3O)c2n1 (stereo partly drawn) | – | 0.0014 µM | > 5000 µM | Inactive at 10^-4M | Inactive at 10^-4M | 320 µM | 1200 µM | 5000 µM | – | –
Cc1nc([SeH])c2cnn(C3O[C@H](CO)[C@@H](O)[C@H]3O)c2n1 (stereo partly drawn) | – | 1.3 µM | 13 µM | – | – | 5 µM | 16 µM | 500 µM | 3.1 µM | 3.1 µM
OC[C@H]1OC(n2nc(Br)c3c([SeH])ncnc32)[C@H](O)[C@@H]1O (stereo partly drawn) | – | 1.3 µM | > 5000 µM | – | – | 9 µM | 5 µM | 50 µM | 2.7 µM | 2.3 µM
OC[C@H]1OC(n2ncc3c([SeH])ncnc32)[C@H](O)[C@@H]1O (stereo partly drawn) | – | 1.2 µM | > 5000 µM | – | – | 5 µM | 9.6 µM | 160 µM | 2.5 µM | 2.7 µM
